Measured values taken from ChEMBL document CHEMBL2163332 (J Med Chem, 2012).
The source made the active and inactive calls. No cut-off for these calls is given here.

Test system: not listed separately
Assay: Selectivity ratio of Ki for Myc-tagged delta opioid receptor to Ki for FLAG-tagged mu opioid receptor
`C=C(C(N)=O)[C@@H](NC(=O)[C@H](Cc1c[nH]c2ccccc12)NC(=O)[C@@H]1CCCN1C(=O)[C@@H](N)Cc1ccc(O)cc1)c1ccc(OC)cc1` gave a Ratio Ki of 2110. For `C=C(C(N)=O)[C@@H](NC(=O)[C@H](Cc1c[nH]c2ccccc12)NC(=O)[C@@H]1CCCN1C(=O)[C@@H](N)Cc1ccc(O)cc1)c1ccc2ccccc2c1`, the Ratio Ki was 3100. Compound `C=C(C(N)=O)[C@@H](NC(=O)[C@H](Cc1c[nH]c2ccccc12)NC(=O)[C@@H]1CCCN1C(=O)[C@@H](N)Cc1ccc(O)cc1)c1ccccc1Cl` has a Ratio Ki of 2720. In the case of `C=C(C(N)=O)[C@@H](NC(=O)[C@H](Cc1c[nH]c2ccccc12)NC(=O)[C@@H]1CCCN1C(=O)[C@@H](N)Cc1ccc(O)cc1)c1cccc2ccccc12`, the Ratio Ki is reported as 3260.

Biological target: T1, Mu-type opioid receptor (Homo sapiens, UniProt P35372)
T1 sequence (P35372 whole entry): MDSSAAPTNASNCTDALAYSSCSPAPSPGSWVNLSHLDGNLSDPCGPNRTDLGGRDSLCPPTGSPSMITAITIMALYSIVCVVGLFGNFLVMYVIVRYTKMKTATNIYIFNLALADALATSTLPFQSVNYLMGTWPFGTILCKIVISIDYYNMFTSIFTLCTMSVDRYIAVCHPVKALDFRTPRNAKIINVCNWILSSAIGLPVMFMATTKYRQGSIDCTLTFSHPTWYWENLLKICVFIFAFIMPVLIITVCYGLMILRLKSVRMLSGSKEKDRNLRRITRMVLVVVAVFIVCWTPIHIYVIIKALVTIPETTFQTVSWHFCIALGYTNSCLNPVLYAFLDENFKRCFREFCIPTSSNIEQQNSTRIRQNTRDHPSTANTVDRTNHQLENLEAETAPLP
Assay: Displacement of [3H]DAMGO from FLAG-tagged mu opioid receptor expressed in HEK293 cells after 60 mins by liquid scintillation counter
Assay type: cell-based
`C=C(C(N)=O)[C@@H](NC(=O)[C@H](Cc1c[nH]c2ccccc12)NC(=O)[C@@H]1CCCN1C(=O)[C@@H](N)Cc1ccc(O)cc1)c1ccc(OC)cc1` gave a Ki of 4.83 nM. Work on `C=C(C(N)=O)[C@@H](NC(=O)[C@H](Cc1c[nH]c2ccccc12)NC(=O)[C@@H]1CCCN1C(=O)[C@@H](N)Cc1ccc(O)cc1)c1ccc2ccccc2c1` yielded a Ki of 27.4 nM. In the case of `C=C(C(N)=O)[C@@H](NC(=O)[C@H](Cc1c[nH]c2ccccc12)NC(=O)[C@@H]1CCCN1C(=O)[C@@H](N)Cc1ccc(O)cc1)c1ccccc1Cl`, the Ki is reported as 5.48 nM. `C=C(C(N)=O)[C@@H](NC(=O)[C@H](Cc1c[nH]c2ccccc12)NC(=O)[C@@H]1CCCN1C(=O)[C@@H](N)Cc1ccc(O)cc1)c1cccc2ccccc12` showed a Ki of 26 nM.

Biological target: Delta-type opioid receptor (Homo sapiens, UniProt P41143)
Sequence (P41143 whole entry): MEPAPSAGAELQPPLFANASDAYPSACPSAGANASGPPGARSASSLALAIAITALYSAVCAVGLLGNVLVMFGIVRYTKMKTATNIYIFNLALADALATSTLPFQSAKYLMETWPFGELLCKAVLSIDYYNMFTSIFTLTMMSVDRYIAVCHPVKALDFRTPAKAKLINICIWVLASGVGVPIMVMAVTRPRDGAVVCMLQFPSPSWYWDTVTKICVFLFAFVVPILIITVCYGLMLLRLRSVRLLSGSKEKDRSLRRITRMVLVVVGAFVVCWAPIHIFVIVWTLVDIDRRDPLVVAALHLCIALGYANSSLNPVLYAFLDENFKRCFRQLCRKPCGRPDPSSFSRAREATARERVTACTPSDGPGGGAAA
Assay: Displacement of [3H]DPDPE from Myc-tagged delta opioid receptor expressed in HEK293 cells after 60 mins by liquid scintillation counter
Assay type: cell-based
Work on `C=C(C(N)=O)[C@@H](NC(=O)[C@H](Cc1c[nH]c2ccccc12)NC(=O)[C@@H]1CCCN1C(=O)[C@@H](N)Cc1ccc(O)cc1)c1ccc(OC)cc1` yielded a Ki of 10200 nM. With `C=C(C(N)=O)[C@@H](NC(=O)[C@H](Cc1c[nH]c2ccccc12)NC(=O)[C@@H]1CCCN1C(=O)[C@@H](N)Cc1ccc(O)cc1)c1ccc2ccccc2c1` the Ki was 84900 nM. `C=C(C(N)=O)[C@@H](NC(=O)[C@H](Cc1c[nH]c2ccccc12)NC(=O)[C@@H]1CCCN1C(=O)[C@@H](N)Cc1ccc(O)cc1)c1ccccc1Cl` gave a Ki of 14900 nM. With `C=C(C(N)=O)[C@@H](NC(=O)[C@H](Cc1c[nH]c2ccccc12)NC(=O)[C@@H]1CCCN1C(=O)[C@@H](N)Cc1ccc(O)cc1)c1cccc2ccccc12` the Ki was 84700 nM.

Biological target: Delta-type opioid receptor (Mus musculus, UniProt P32300)
Sequence (P32300 whole entry): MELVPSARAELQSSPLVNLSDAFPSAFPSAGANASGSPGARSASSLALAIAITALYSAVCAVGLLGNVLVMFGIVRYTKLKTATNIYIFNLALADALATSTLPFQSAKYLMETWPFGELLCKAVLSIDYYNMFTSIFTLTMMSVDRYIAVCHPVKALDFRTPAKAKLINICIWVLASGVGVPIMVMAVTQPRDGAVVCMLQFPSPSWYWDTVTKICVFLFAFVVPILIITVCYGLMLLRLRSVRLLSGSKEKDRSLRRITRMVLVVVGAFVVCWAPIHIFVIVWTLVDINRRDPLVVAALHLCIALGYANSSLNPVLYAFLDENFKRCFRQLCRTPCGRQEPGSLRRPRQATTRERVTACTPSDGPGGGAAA
Assay: Agonist activity at delta opioid receptor in Kunming mouse vas deferens assessed as inhibition of electrically-stimulated muscle contraction
Assay type: functional, tissue-based
Compound `C=C(C(N)=O)[C@@H](NC(=O)[C@H](Cc1c[nH]c2ccccc12)NC(=O)[C@@H]1CCCN1C(=O)[C@@H](N)Cc1ccc(O)cc1)c1ccc(OC)cc1` has an IC50 of 299 nM. Compound `C=C(C(N)=O)[C@@H](NC(=O)[C@H](Cc1c[nH]c2ccccc12)NC(=O)[C@@H]1CCCN1C(=O)[C@@H](N)Cc1ccc(O)cc1)c1ccc2ccccc2c1` has an IC50 of 141 nM. `C=C(C(N)=O)[C@@H](NC(=O)[C@H](Cc1c[nH]c2ccccc12)NC(=O)[C@@H]1CCCN1C(=O)[C@@H](N)Cc1ccc(O)cc1)c1ccccc1Cl` gave an IC50 of 365 nM. `C=C(C(N)=O)[C@@H](NC(=O)[C@H](Cc1c[nH]c2ccccc12)NC(=O)[C@@H]1CCCN1C(=O)[C@@H](N)Cc1ccc(O)cc1)c1cccc2ccccc12` gave an IC50 of 84.4 nM.

Biological target: T1, Mu-type opioid receptor
Assay: Agonist activity at mu opioid receptor expressed in HEK293 cells assessed as inhibition of forskolin-induced cAMP accumulation after 30 mins by liquid scintillation counter relative to control
Assay type: functional, cell-based
Method in brief: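 MOR-expressing HEK293 cells seeded at 80% confluence the day before, washed with serum-free medium, preincubated 10 min at 37 °C with 1 mM IBMX, then peptide (5 × 10−11 to 5 × 10−5 M) with 50 μM forskolin added for 30 min at 37 °C. Lysis in 0.2 N HCl, neutralisation, cAMP measured by competition with [3H]cAMP for PKA (≥2 h, 4 °C) and charcoal separation; scintillation counting.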
`C=C(C(N)=O)[C@@H](NC(=O)[C@H](Cc1c[nH]c2ccccc12)NC(=O)[C@@H]1CCCN1C(=O)[C@@H](N)Cc1ccc(O)cc1)c1ccc(OC)cc1` gave an Emax of 85.6%. With `C=C(C(N)=O)[C@@H](NC(=O)[C@H](Cc1c[nH]c2ccccc12)NC(=O)[C@@H]1CCCN1C(=O)[C@@H](N)Cc1ccc(O)cc1)c1ccc2ccccc2c1` the Emax was 67.5%. `C=C(C(N)=O)[C@@H](NC(=O)[C@H](Cc1c[nH]c2ccccc12)NC(=O)[C@@H]1CCCN1C(=O)[C@@H](N)Cc1ccc(O)cc1)c1ccccc1Cl` gave an Emax of 82.6%. Work on `C=C(C(N)=O)[C@@H](NC(=O)[C@H](Cc1c[nH]c2ccccc12)NC(=O)[C@@H]1CCCN1C(=O)[C@@H](N)Cc1ccc(O)cc1)c1cccc2ccccc12` yielded an Emax of 71%.

Biological target: Delta-type opioid receptor (Mus musculus) (UniProt P32300)
Sequence (P32300 whole entry): as above
Assay: Agonist activity at delta opioid receptor in Kunming mouse vas deferens assessed as inhibition of electrically-stimulated muscle contraction in presence of delta opioid receptor antagonist naltrindole
Assay type: functional, tissue-based
In the case of `C=C(C(N)=O)[C@@H](NC(=O)[C@H](Cc1c[nH]c2ccccc12)NC(=O)[C@@H]1CCCN1C(=O)[C@@H](N)Cc1ccc(O)cc1)c1ccc(OC)cc1`, the inhibition is reported as “inactive”. In the case of `C=C(C(N)=O)[C@@H](NC(=O)[C@H](Cc1c[nH]c2ccccc12)NC(=O)[C@@H]1CCCN1C(=O)[C@@H](N)Cc1ccc(O)cc1)c1ccc2ccccc2c1`, the inhibition is reported as “inactive”. For `C=C(C(N)=O)[C@@H](NC(=O)[C@H](Cc1c[nH]c2ccccc12)NC(=O)[C@@H]1CCCN1C(=O)[C@@H](N)Cc1ccc(O)cc1)c1ccccc1Cl`, the inhibition was “inactive”. In the case of `C=C(C(N)=O)[C@@H](NC(=O)[C@H](Cc1c[nH]c2ccccc12)NC(=O)[C@@H]1CCCN1C(=O)[C@@H](N)Cc1ccc(O)cc1)c1cccc2ccccc12`, the inhibition is reported as “inactive”.

Biological target: Mu-type opioid receptor (Cavia porcellus, UniProt P97266)
Sequence (P97266 whole entry): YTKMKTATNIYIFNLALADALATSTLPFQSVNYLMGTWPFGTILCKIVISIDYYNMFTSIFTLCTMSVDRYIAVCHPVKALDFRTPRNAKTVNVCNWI
Assay: Agonist activity at mu opioid receptor in guinea pig ileum assessed as inhibition of electrically-stimulated muscle contraction
Assay type: functional, tissue-based
`C=C(C(N)=O)[C@@H](NC(=O)[C@H](Cc1c[nH]c2ccccc12)NC(=O)[C@@H]1CCCN1C(=O)[C@@H](N)Cc1ccc(O)cc1)c1ccc(OC)cc1` gave an IC50 of 84.2 nM. Compound `C=C(C(N)=O)[C@@H](NC(=O)[C@H](Cc1c[nH]c2ccccc12)NC(=O)[C@@H]1CCCN1C(=O)[C@@H](N)Cc1ccc(O)cc1)c1ccc2ccccc2c1` has an IC50 of 18.2 nM. `C=C(C(N)=O)[C@@H](NC(=O)[C@H](Cc1c[nH]c2ccccc12)NC(=O)[C@@H]1CCCN1C(=O)[C@@H](N)Cc1ccc(O)cc1)c1ccccc1Cl` gave an IC50 of 16.6 nM. `C=C(C(N)=O)[C@@H](NC(=O)[C@H](Cc1c[nH]c2ccccc12)NC(=O)[C@@H]1CCCN1C(=O)[C@@H](N)Cc1ccc(O)cc1)c1cccc2ccccc12` showed an IC50 of 33.9 nM.

Biological target: T1, Mu-type opioid receptor
Assay: Agonist activity at mu opioid receptor expressed in HEK293 cells assessed as inhibition of forskolin-induced cAMP accumulation after 30 mins by liquid scintillation counter
Assay type: functional, cell-based
For `C=C(C(N)=O)[C@@H](NC(=O)[C@H](Cc1c[nH]c2ccccc12)NC(=O)[C@@H]1CCCN1C(=O)[C@@H](N)Cc1ccc(O)cc1)c1ccc(OC)cc1`, the EC50 was 10.9 nM and the inhibition was “Dose-dependent effect”. With `C=C(C(N)=O)[C@@H](NC(=O)[C@H](Cc1c[nH]c2ccccc12)NC(=O)[C@@H]1CCCN1C(=O)[C@@H](N)Cc1ccc(O)cc1)c1ccc2ccccc2c1` the EC50 was 70.3 nM and the inhibition was “Dose-dependent effect”. With `C=C(C(N)=O)[C@@H](NC(=O)[C@H](Cc1c[nH]c2ccccc12)NC(=O)[C@@H]1CCCN1C(=O)[C@@H](N)Cc1ccc(O)cc1)c1ccccc1Cl` the EC50 was 0.84 nM and the inhibition was “Dose-dependent effect”. In the case of `C=C(C(N)=O)[C@@H](NC(=O)[C@H](Cc1c[nH]c2ccccc12)NC(=O)[C@@H]1CCCN1C(=O)[C@@H](N)Cc1ccc(O)cc1)c1cccc2ccccc12`, the EC50 is reported as 72.3 nM and the inhibition is reported as “Dose-dependent effect”.
